# Measurements published in ChEMBL document CHEMBL1150418, “Discovery of potent furan piperazine sodium channel blockers for treatment of neuropathic pain” (Bioorg Med Chem, 2008).
# Tests used:
# [1] = target: T1, Sodium channel protein type 10 subunit alpha (Homo sapiens, UniProt Q9Y5Y9); assay: Inhibition of human recombinant Nav1.8 channel expressed in HEK293 cells at 1 uM by whole cell voltage clamp technique; type: cell-based
# Method in brief: (§1)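 HEK293 cells stably expressing recombinant human sodium channels, grown in high-glucose DMEM, 10% FBS, 2 mM sodium pyruvate, G418. Whole-cell voltage clamp; pipettes 0.8–2.5 MΩ; internal (mM) 135 CsF, 10 CsCl, 5 EGTA, 5 NaCl, 10 HEPES, pH 7.3 with CsOH. Holding pre-pulse set at midpoint of steady-state inactivation for each subtype.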
# Target sequence in this assay (Q9Y5Y9 whole entry, looked up): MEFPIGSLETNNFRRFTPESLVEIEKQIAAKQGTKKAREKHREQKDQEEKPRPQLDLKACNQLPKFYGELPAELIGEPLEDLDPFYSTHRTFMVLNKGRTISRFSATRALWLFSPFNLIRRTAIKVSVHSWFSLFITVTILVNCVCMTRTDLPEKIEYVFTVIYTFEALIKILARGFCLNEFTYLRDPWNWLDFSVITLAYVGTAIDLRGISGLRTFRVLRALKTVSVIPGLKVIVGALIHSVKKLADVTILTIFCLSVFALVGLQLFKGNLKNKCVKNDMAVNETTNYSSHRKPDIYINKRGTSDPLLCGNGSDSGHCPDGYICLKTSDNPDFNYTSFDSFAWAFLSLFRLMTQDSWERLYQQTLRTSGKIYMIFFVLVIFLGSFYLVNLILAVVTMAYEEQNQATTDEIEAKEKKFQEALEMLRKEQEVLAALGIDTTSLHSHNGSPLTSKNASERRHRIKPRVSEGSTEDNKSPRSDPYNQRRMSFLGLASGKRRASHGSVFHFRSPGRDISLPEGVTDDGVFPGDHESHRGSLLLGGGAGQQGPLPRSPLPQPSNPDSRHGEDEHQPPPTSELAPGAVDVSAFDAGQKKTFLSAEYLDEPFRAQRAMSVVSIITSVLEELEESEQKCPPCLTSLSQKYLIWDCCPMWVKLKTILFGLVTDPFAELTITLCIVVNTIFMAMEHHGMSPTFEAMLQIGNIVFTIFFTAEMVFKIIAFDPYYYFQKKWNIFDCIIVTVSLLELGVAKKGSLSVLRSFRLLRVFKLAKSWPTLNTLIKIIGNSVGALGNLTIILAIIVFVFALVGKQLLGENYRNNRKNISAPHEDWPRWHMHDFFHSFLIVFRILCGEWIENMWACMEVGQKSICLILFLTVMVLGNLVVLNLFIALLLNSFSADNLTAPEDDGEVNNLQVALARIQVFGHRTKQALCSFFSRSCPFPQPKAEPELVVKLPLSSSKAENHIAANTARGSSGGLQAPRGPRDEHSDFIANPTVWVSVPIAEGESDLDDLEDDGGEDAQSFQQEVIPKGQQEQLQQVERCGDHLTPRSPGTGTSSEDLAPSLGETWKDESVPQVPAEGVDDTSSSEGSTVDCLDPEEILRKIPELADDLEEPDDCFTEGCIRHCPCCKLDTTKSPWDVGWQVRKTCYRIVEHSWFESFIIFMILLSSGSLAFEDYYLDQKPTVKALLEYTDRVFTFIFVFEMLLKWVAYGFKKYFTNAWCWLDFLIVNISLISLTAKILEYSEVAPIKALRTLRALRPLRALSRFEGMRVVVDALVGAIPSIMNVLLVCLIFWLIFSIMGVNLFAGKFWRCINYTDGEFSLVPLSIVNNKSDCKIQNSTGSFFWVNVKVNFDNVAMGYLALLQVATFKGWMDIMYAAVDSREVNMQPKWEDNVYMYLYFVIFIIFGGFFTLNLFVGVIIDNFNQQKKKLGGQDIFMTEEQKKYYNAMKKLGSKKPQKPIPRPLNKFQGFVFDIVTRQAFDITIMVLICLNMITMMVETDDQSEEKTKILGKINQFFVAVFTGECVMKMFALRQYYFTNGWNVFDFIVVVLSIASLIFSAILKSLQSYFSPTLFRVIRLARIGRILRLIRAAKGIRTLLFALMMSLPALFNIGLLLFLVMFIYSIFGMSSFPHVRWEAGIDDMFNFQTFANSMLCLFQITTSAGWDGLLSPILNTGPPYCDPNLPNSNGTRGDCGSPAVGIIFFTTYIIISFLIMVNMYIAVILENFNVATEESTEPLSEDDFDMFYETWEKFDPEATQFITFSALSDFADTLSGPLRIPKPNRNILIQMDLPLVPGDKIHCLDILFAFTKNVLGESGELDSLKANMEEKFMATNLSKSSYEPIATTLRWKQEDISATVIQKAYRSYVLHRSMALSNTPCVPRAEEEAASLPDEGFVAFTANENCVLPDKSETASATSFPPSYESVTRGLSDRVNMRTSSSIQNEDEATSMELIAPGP
# [2] = Ratio of drug level in brain to plasma in Sprague-Dawley rat; type: ADME
# Rattus norvegicus [3] = assay: Analgesic activity in ip dosed Sprague-Dawley rat by rotarod test
# [4] = target: T1, Sodium channel protein type 10 subunit alpha; assay: Inhibition of human recombinant Nav1.8 channel expressed in HEK293 cells by whole cell voltage clamp technique; type: cell-based; method in brief: as §1
# Target sequence in this assay (Q9Y5Y9 whole entry): as the sequence (Q9Y5Y9 whole entry, looked up) above
# Rattus norvegicus [5] = assay: Analgesic activity in ip dosed Sprague-Dawley rat assessed as attenuation of mechanical allodynia in chung model of neuropathic pain
# [6] = target: Sodium channel protein type 2 subunit alpha (Homo sapiens, UniProt Q99250); assay: Inhibition of human recombinant Nav1.2 channel expressed in HEK293 cells by whole cell voltage clamp technique; type: cell-based
# Method in brief: (§2)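 HEK293 cells stably expressing recombinant human sodium channels, grown in high-glucose DMEM, 10% FBS, 2 mM sodium pyruvate, G418. Holding pre-pulse set at midpoint of steady-state inactivation for each subtype.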
# Rattus norvegicus [7] = assay: Effect on locomotor activity in ip dosed Sprague-Dawley rat
# [8] = target: Sodium channel protein type 10 subunit alpha (Rattus norvegicus, UniProt Q62968); assay: Blockade of Nav1.8 channel in rat dorsal root ganglion neurons assessed as inhibition of TTX-R current by whole cell patch clamp technique; type: tissue-based
# Method in brief: (§3)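 Whole-cell voltage clamp of TTX-resistant currents in dissociated rat DRG neurons. Pipette (mM): CsF 135, NaCl 5, CsCl 10, EGTA 5, HEPES 10, pH 7.2. Bath (mM): NaCl 22, choline Cl 110, CaCl2 1.8, MgCl2 0.8, HEPES 10, glucose 5, pH 7.4. Inactivated-state protocol with pre-pulse at V1/2 (−40 mV). Mean ± SEM of two to six determinations.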
# [9] = target: Sodium channel protein type 10 subunit alpha (Mus musculus, UniProt Q6QIY3); assay: Inhibition of mouse recombinant Nav1.8 channel expressed in HEK293 cells by isotopic efflux assay; type: cell-based
# [10] = target: Sodium channel protein type 10 subunit alpha (Rattus norvegicus) (UniProt Q62968); assay: Blockade of Nav1.8 channel in rat dorsal root ganglion neurons assessed as inhibition of TTX-R current at 0.3 uM by whole cell patch clamp technique; type: tissue-based; method in brief: as §3
# Rattus norvegicus [11] = assay: Analgesic activity in po dosed Sprague-Dawley rat by edge test; type: functional
# Method in brief: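 Balance test: rats placed on 0.5-cm-thick edges of a 40 × 40 × 36 cm plexiglass box, must pull up onto the edge and avoid falling; cut-off 2 min. Groups of at least six rats.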
# [12] = Cmax in Sprague-Dawley rat at 10 mg/kg, po; type: ADME, organism-based; design: dose 10 mg/kg, route oral; conditions: in vivo
# Method in brief: (§4)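 Rat pharmacokinetics after administration at 10 mg/kg in 10% DMSO/PEG400.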
# [13] = Plasma clearance in Sprague-Dawley rat at 10 mg/kg; type: ADME, organism-based; design: dose 10 mg/kg; method in brief: as §4
# [14] = target: Sodium channel protein type 5 subunit alpha (Homo sapiens, UniProt Q14524); assay: Inhibition of human recombinant Nav1.5 channel expressed in HEK293 cells by whole cell voltage clamp technique; type: cell-based; method in brief: as §2
# Rattus norvegicus [15] = assay: Effect on locomotor activity in po dosed Sprague-Dawley rat; type: functional
# Method in brief: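 Open-field locomotor activity recorded with photobeam activity monitors during the light cycle; groups of at least six rats, mean ± SEM.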
# [16] = Oral bioavailability in Sprague-Dawley rat at 10 mg/kg; type: ADME, organism-based; conditions: in vivo; method in brief: as §4
# [17] = Volume of distribution at steady state in Sprague-Dawley rat at 10 mg/kg; type: ADME, organism-based; design: dose 10 mg/kg; conditions: in vivo, read-out: Vdss; method in brief: as §4
# Rattus norvegicus [18] = assay: Analgesic activity in po dosed Sprague-Dawley rat by rotarod test; type: functional
# Method in brief: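 Accelerating rotorod: after 30-min acclimation, rats placed on 9-cm rod ramping 0–20 rpm over 60 s; latency to fall recorded, maximum 60 s; three training sessions per rat. Groups of at least six rats; mean ± SEM.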
# Rattus norvegicus [19] = assay: Analgesic activity in po dosed Sprague-Dawley rat assessed as attenuation of mechanical allodynia in chung model of neuropathic pain; type: functional
# [20] = target: T1, Sodium channel protein type 10 subunit alpha; assay: Inhibition of human recombinant Nav1.8 channel expressed in HEK293 cells at 0.1 uM by whole cell voltage clamp technique; type: cell-based; method in brief: as §1
# Target sequence in this assay (Q9Y5Y9 whole entry, looked up): as above
# [21] = target: Sodium channel protein type 10 subunit alpha (Rattus norvegicus) (UniProt Q62968); assay: Blockade of Nav1.8 channel in rat dorsal root ganglion neurons assessed as inhibition of TTX-R current at 1 uM by whole cell patch clamp technique; type: tissue-based; method in brief: as §3
# [22] = target: T1, Sodium channel protein type 10 subunit alpha; assay: Inhibition of human recombinant Nav1.8 channel expressed in HEK293 cells at 0.3 uM by whole cell voltage clamp technique; type: cell-based; method in brief: as §1
# Target sequence in this assay (Q9Y5Y9 whole entry, looked up): as above
# [23] = target: Sodium channel protein type 10 subunit alpha (Rattus norvegicus) (UniProt Q62968); assay: Blockade of Nav1.8 channel in rat dorsal root ganglion neurons assessed as inhibition of TTX-R current at 0.1 uM by whole cell patch clamp technique; type: tissue-based; method in brief: as §3
# [24] = target: Sodium channel protein type 10 subunit alpha (Rattus norvegicus) (UniProt Q62968); assay: Blockade of Nav1.8 channel in rat dorsal root ganglion neurons assessed as inhibition of TTX-R current at 10 uM by whole cell patch clamp technique; type: tissue-based; method in brief: as §3
# Sequence of Sodium channel protein type 10 subunit alpha (Mus musculus, UniProt Q6QIY3) (Q6QIY3 whole entry): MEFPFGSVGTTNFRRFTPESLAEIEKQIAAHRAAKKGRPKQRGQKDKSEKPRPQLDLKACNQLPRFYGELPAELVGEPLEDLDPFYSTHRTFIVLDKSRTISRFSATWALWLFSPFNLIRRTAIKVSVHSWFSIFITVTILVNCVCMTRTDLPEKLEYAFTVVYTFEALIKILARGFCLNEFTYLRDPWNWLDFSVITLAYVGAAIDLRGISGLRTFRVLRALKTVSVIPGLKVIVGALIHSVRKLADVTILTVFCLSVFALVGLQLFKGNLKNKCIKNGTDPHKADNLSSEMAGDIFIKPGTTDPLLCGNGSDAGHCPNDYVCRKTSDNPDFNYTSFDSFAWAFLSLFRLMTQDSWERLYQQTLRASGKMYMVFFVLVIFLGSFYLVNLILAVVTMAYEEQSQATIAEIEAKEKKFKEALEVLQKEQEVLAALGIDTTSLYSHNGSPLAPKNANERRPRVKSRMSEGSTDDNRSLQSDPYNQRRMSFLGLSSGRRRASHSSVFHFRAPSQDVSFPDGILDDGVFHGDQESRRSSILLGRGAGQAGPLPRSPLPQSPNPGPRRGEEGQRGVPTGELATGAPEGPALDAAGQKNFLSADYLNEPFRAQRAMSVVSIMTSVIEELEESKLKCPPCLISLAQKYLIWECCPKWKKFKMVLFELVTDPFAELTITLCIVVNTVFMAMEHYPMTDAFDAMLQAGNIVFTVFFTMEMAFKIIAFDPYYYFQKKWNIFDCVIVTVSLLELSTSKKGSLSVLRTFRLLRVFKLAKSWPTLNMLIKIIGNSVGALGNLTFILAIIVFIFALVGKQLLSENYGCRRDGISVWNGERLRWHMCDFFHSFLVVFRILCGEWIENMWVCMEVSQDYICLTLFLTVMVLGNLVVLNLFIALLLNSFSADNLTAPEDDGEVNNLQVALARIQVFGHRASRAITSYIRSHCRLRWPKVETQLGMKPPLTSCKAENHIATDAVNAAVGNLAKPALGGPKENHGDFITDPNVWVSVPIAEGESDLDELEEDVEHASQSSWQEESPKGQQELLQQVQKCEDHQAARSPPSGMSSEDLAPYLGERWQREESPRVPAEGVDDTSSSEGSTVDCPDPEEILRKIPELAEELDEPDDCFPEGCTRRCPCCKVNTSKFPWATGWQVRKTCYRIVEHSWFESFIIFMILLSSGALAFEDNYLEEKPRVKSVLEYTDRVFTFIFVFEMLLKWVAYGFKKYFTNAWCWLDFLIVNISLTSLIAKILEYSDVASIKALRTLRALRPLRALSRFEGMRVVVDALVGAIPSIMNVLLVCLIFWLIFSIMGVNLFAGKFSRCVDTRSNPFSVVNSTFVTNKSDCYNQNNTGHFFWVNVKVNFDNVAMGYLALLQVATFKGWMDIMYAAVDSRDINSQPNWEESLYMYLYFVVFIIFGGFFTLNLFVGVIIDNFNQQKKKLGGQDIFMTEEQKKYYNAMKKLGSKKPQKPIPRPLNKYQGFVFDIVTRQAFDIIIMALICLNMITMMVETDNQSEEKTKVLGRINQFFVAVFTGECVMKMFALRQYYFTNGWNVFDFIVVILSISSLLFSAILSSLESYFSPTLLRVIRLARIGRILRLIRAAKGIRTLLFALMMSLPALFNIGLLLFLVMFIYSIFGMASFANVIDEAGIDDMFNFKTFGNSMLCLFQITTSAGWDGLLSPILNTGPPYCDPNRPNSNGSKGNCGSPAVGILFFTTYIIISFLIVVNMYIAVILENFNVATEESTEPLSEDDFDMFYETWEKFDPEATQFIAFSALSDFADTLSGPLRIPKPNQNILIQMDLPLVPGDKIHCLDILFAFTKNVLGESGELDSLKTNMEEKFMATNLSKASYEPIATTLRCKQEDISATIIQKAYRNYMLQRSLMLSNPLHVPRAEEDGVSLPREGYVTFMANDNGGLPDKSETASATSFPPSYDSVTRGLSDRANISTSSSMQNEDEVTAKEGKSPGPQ
structure (smiles),measurement,setting,value
CN(C)c1ccc(-c2ccc(C(=O)N3CCN(C4CCCCC4)CC3)o2)cc1,inhibition,[1],65%
Cc1cccc(C)c1OCC(C)N (stereo not drawn) [MEXILETINE],Kp,"[2]; Sprague-Dawley, brain and plasma",1.4
same,ED50,Rattus norvegicus [3],> 140 µmol/kg
same,IC50,[4],56 µM
same,ED50,Rattus norvegicus [5],102 µmol/kg
same,IC50,[6],2.9 µM
same,ED50,Rattus norvegicus [7],45 µmol/kg
same,IC50,[8],31 µM
C[C@@H](NC(=O)c1ccc(-c2ccc(Cl)cc2)o1)C(=O)N1CCN(CCCOc2ccc(C(=O)C3CC3)cc2)CC1,IC50,[4],1 µM
O=C(NCCCN1CCCCC1)c1ccc(-c2ccc(Cl)cc2)o1,IC50,[9],1.6 µM
same,inhibition,[10],52%
O=C(c1ccc(-c2ccc(Cl)cc2)o1)N1CCOCC1,IC50,[9],32 µM
CN1CCC(NC(=O)c2ccc(-c3ccc(Cl)cc3)o2)CC1,IC50,[9],1.9 µM
same,inhibition,[10],51%
Nc1nnc(-c2cccc(Cl)c2Cl)c(N)n1 [LAMOTRIGINE],ED50,Rattus norvegicus [11],> 390 µmol/kg
same,Ratio,[2]; brain,26
same,Cmax,[12],3500 ng/mL
same,clearance,[13],1 mL/min/kg
same,IC50,[14],62 µM
same,IC50,[4],96 µM
same,ED50,Rattus norvegicus [15],> 390 µmol/kg
same,bioavailability,[16],79%
same,Vd,[17],0.98 L/kg
same,ED50,Rattus norvegicus [18],> 390 µmol/kg
same,IC50,[6],10 µM
same,ED50,Rattus norvegicus [19],47 µmol/kg
same,IC50,[8],25 µM
CN1CCN(C(=O)c2ccc(-c3ccc(Oc4ccccc4)cc3)o2)CC1,inhibition,[20],35%
same,inhibition,[21],90%
same,inhibition,[22],87%
same,inhibition,[23],55%
O=C(c1ccc(-c2cccc(Cl)c2)o1)N1CCN(C2CCCCC2)CC1,inhibition,[20],22%
same,inhibition,[1],80%
CN1CCN(C(=O)c2ccc(-c3ccc(C(C)(C)C)cc3)o2)CC1,inhibition,[21],55%
same,inhibition,[22],32%
CC(C)(C)c1ccc(-c2ccc(C(=O)N3CCNCC3)o2)cc1,inhibition,[20],44%
same,inhibition,[24],86%
same,inhibition,[1],85%
